From ChEMBL document CHEMBL4041514, “From pyrrolidinyl-benzodioxane to pyrrolidinyl-pyridodioxanes, or from unselective antagonism to selective partial agonism at α4β2 nicotinic acetylcholine receptor” (Eur J Med Chem, 2017) come the findings set out here.

Assay [1] is described as follows: Displacement of [3H]epibatidine from rat cerebral cortex membrane alpha4beta2* nAChR pretreated for 5 mins followed by [3H]epibatidine addition after overnight incubation by beta counter. Put shortly:
(§1)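 Competition binding using [3H]epibatidine for rat cortex α4β2* and human α3β4 from transfected cells, and [125I]α-bungarotoxin for rat hippocampus α7*. Kd from three saturation experiments and Ki from three competition experiments. Fitted by nonlinear least squares (LIGAND) with an F test.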
A general note: Displacement assays read how much labelled ligand stays bound in the presence of the test substance.

The nature of assay [2]: Displacement of [125I]alpha-bungarotoxin from rat hippocampus membrane alpha7* nAChR pretreated for 5 mins followed by [125I]alpha-bungarotoxin addition after overnight incubation by gamma counter. Put shortly: as §1
In assay [3] the target is T1, Neuronal acetylcholine receptor; alpha3/beta4 (Homo sapiens, UniProt P30926+P32297). Nature of the assay: Displacement of [3H]epibatidine from human alpha3beta4 nAChR expressed in HEK293 cells pretreated for 5 mins followed by [3H]epibatidine addition after overnight incubation by beta counter. The assay is classed as cell-based. A digest of the protocol:
as §1

The species entered for assay [4] is Rattus norvegicus. Nature of the assay: Selectivity ratio of Ki for displacement of [125I]alpha-bungarotoxin from rat hippocampus membrane alpha7* nAChR to Ki for displacement of [3H]epibatidine from rat cerebral cortex membrane alpha4beta2* nAChR. A digest of the protocol:
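Ki for rat hippocampal α7* ([125I]α-bungarotoxin competition) divided by Ki for rat cortical α4β2* ([3H]epibatidine competition). Each Ki comes from three competition experiments analysed by nonlinear least squares.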

A short description of assay [5]: Selectivity ratio of Ki for displacement of [3H]epibatidine from human alpha3beta4 nAChR expressed in HEK293 cells to Ki for displacement of [3H]epibatidine from rat cerebral cortex membrane alpha4beta2* nAChR. Type of assay: cell-based. A digest of the protocol: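 [3H]-epibatidine competition binding on native rat cerebral cortex membranes (α4β2*) and on membranes of HEK cells transiently transfected with human α3β4. Kd and Ki came from three saturation and three competition experiments each, fitted by nonlinear least squares (LIGAND) with F test. The ratio is α3β4 Ki divided by α4β2 Ki.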

Assay [6] has as its target Neuronal acetylcholine receptor; alpha4/beta2 (Rattus norvegicus, UniProt P09483+P12390). Put plainly: Displacement of [3H](-)cytisine from rat whole brain alpha4beta2 nAChR.
Assay [7] concerns the target T2, Neuronal acetylcholine receptor; alpha4/beta2 (Homo sapiens, UniProt P17787+P43681). Put plainly: Partial agonist activity at human alpha4beta2 nAChR expressed in GH4CL cells by whole-cell patch clamp method relative to acetylcholine. Type of assay: cell-based. Put shortly: (§2)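 Human receptor transiently transfected into GH4C1 pituitary cells. Agonist concentrations applied in sequence. Peak currents normalized to the 1 mM ACh response on the same cell. Fitted to a Hill equation, I = Imax([C]^nH/(EC50^nH+[C]^nH)), to give EC50, Imax and Hill coefficient.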

Assay [8] concerns the target T2, Neuronal acetylcholine receptor; alpha4/beta2. Nature of the assay: Partial agonist activity at human alpha4beta2 nAChR expressed in GH4CL cells by whole-cell patch clamp method. The assay is classed as cell-based. A digest of the protocol:
as §2
(In patch-clamp work, channel activity is measured electrically.)

Assay [9] has as its target T1, Neuronal acetylcholine receptor; alpha3/beta4. Put plainly: Antagonist activity at human alpha3beta4 nAChR expressed in GH4CL cells by whole-cell patch clamp method. The assay is classed as cell-based.
The target of assay [10] is T2, Neuronal acetylcholine receptor; alpha4/beta2. Put plainly: Antagonist activity at human alpha4beta2 nAChR expressed in GH4CL cells by whole-cell patch clamp method. The assay is classed as cell-based.
For assay [11], the target named is T1, Neuronal acetylcholine receptor; alpha3/beta4. Nature of the assay: Partial agonist activity at human alpha3beta4 nAChR expressed in GH4CL cells by whole-cell patch clamp method. Type of assay: cell-based. A digest of the protocol:
as §2

The source made the active and inactive calls. The calls are words filed in the database; no cut-off is given here.

The Ki is a dissociation constant, usually derived from enzyme kinetics or from competition with a known ligand. What is called EC50 is the concentration at which the effect is half-maximal. High values mean a need for much substance, low ones an effect from little substance. As usually defined, the IC50 is the point on the concentration scale where inhibition reaches its midpoint. A higher IC50 goes with weaker potency.

T1 sequence (P30926 whole entry): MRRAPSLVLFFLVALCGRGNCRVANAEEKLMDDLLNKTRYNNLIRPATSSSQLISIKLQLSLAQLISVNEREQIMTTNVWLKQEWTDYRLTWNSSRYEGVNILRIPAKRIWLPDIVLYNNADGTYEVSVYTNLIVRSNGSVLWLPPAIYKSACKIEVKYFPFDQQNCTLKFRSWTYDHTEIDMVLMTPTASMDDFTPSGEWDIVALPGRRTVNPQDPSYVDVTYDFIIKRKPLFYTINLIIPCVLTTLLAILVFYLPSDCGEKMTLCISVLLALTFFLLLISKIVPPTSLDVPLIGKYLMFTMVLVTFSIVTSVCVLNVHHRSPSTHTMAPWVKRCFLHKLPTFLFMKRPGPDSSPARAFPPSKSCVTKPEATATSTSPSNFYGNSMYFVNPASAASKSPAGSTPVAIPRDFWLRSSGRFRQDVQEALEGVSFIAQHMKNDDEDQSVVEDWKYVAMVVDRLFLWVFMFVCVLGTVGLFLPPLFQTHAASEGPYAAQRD
T1 sequence (P32297 whole entry): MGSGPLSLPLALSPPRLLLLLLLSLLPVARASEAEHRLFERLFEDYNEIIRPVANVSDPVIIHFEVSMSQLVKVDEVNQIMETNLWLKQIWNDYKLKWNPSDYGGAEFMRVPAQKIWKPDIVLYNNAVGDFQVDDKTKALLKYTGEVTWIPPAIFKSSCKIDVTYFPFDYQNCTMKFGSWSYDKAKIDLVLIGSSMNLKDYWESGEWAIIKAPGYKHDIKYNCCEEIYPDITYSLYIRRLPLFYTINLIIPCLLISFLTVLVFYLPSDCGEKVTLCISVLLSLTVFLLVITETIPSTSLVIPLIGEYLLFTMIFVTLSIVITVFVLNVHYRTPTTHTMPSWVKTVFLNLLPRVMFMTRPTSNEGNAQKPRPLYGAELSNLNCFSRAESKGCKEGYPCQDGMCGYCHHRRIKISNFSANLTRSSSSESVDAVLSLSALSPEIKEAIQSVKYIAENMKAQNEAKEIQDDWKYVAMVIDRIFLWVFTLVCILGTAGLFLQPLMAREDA
T2 sequence (P17787 whole entry): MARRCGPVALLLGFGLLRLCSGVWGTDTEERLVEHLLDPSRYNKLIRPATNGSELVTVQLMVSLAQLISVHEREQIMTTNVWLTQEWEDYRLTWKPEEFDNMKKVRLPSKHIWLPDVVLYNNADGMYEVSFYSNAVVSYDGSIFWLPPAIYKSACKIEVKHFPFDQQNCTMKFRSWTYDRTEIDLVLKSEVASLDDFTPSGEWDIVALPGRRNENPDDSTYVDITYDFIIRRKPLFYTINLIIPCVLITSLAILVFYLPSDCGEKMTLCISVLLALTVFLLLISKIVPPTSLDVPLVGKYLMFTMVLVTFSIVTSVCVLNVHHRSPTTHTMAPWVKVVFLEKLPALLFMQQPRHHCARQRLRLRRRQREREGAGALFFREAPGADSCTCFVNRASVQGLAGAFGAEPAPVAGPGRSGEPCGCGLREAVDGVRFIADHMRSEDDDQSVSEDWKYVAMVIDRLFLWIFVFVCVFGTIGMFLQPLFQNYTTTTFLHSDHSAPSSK
T2 sequence (P43681 whole entry): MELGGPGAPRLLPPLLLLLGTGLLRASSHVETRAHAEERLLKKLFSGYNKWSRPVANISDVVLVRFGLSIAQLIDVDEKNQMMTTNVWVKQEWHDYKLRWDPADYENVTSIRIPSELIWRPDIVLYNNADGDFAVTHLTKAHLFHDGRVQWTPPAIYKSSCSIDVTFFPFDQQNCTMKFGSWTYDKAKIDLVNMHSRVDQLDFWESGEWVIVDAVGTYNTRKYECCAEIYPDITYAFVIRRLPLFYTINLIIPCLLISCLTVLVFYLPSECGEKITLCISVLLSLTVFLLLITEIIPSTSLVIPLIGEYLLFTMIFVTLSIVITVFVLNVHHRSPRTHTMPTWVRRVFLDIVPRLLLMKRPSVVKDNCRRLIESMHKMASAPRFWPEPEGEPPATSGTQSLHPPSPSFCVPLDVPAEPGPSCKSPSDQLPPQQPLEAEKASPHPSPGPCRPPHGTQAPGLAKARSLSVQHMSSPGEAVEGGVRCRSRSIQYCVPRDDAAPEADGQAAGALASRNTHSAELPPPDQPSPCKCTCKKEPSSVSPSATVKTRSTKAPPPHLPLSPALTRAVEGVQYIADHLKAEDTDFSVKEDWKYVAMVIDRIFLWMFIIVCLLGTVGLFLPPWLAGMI
Chain of Neuronal acetylcholine receptor; alpha4/beta2 (Rattus norvegicus, UniProt P09483+P12390) (P09483 whole entry): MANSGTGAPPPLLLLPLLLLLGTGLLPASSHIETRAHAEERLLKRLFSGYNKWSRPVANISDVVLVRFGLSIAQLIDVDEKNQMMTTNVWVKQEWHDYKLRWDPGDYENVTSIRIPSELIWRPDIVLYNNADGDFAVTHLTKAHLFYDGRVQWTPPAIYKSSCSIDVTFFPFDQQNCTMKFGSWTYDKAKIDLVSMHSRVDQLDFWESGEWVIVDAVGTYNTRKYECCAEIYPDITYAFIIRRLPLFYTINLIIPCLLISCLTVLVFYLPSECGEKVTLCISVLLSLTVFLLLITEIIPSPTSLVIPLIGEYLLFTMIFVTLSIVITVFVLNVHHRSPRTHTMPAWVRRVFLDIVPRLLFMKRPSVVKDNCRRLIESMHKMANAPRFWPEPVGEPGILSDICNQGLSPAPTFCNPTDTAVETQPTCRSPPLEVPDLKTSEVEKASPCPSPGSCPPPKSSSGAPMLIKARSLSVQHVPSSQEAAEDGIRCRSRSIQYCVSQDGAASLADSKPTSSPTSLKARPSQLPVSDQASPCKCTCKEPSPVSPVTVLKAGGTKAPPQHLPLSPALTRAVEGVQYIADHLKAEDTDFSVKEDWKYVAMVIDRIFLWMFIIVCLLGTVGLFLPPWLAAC
Chain of Neuronal acetylcholine receptor; alpha4/beta2 (Rattus norvegicus, UniProt P09483+P12390) (P12390 whole entry): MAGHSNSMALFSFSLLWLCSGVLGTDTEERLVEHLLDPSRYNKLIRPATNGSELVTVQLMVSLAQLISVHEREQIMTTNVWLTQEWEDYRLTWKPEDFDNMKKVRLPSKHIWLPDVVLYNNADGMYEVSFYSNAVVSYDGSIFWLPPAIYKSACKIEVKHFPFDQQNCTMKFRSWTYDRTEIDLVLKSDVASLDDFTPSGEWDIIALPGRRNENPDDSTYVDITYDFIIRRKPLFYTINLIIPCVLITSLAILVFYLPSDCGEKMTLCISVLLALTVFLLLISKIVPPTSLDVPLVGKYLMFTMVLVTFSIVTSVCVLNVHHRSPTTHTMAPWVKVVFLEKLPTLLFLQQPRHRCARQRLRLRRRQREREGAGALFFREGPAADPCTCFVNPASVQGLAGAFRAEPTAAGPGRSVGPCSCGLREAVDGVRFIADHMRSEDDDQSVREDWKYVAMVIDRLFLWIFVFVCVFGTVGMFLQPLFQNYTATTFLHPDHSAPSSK

`CN1CCC[C@H]1[C@H]1COc2ccc(O)cc2O1`: the Ki in [1] was determined as 0.012 µM; in [2] it was 0.43 µM; in [3], 0.31 µM. In addition, the Ratio Ki in assay [4] is 36; in assay [5] it was 26.

On to `CN1CCC[C@H]1c1cc2ccccc2o1`, for which affinity in [6] was put at a Ki of 0.16 µM.

With `CN1CCC[C@H]1[C@@H]1COc2ncccc2O1`, the results for the Ki in assay [1], in [2] and in assay [3] were 0.41 µM, 89 µM and 16.2 µM, respectively. Moreover, the %max in [7] came out at 24.2%. The molecule further displayed an EC50 in assay [8] of 10.1 µM. Further, the Ratio Ki in assay [4] is 215; in assay [5], 39.

`CN1CCC[C@H]1[C@@H]1COc2ccccc2O1`: the results for the Ki in [1], in assay [2] and in assay [3] were 0.26 µM, 21 µM and 1.2 µM, respectively. In addition, the IC50 in assay [9] lay in the range of 2.78 to 2.8 µM; in [10], 5.36 to 5.4 µM. Also, the result in assay [8] and in assay [11] was inactive. Moreover, the Ratio Ki in [4] was 81; in assay [5], 5.

With `CN1CCC[C@H]1[C@H]1COc2cccnc2O1`, the values for the inhibition constant Ki in assay [1] and in [2] were 30 µM and 12 µM, respectively.

Take `CN1CCC[C@H]1[C@@H]1COc2ccncc2O1`: the Ki in [1] is 1.64 µM; in [3], 5.8 µM.

Take `CN1CCC[C@H]1[C@H]1COc2ccccc2O1`: the inhibition constant (Ki) in assay [1] turned out to be 0.47 µM; in [2], 14.6 µM; in assay [3] it was 8.2 µM.

As to `CN1CCC[C@H]1[C@H]1COc2ccncc2O1`, the Ki stood at 3.6 µM in [1] and 8.9 µM in [3].

Regarding `COc1ccc(O)cc1OC[C@@H]1CCCN1C`, the Ki in [1] was found to be 0.019 µM; in [2] it was 1.15 µM. Besides, the Ratio Ki turned out to be 60 in assay [4] and 14 in assay [5].

Consider `C[C@@H](Oc1cccc(O)c1)[C@@H]1CCCN1C`, for which the Ki came to 0.011 µM in assay [1] and 0.057 µM in assay [2]. Also, the Ratio Ki in assay [4] was found to be 5; in assay [5], 23.

In the case of `CN1CCC[C@H]1[C@@H]1COc2cccnc2O1`, the Ki came out at 43 µM in [1] and 24 µM in [2].

Regarding `CN1CCC[C@H]1[C@H]1COc2ncccc2O1`, the Ki in [1] was 30.4 µM; in assay [2] it was greater than 10 µM; in assay [3], 22 µM.
